# Measured values as given in article PMC7445463 (Diabetologia, 2020).
# Several values for one entry are separate records, joined by “and”; a condition that tells them apart may be missing. Equal entries are not always repeated.
# Key:
# [1] = tested on: mouse and human primary PaSC and immortalized imPaSC; experiment: Signalling and gene expression in pancreatic stellate cells; type: cell-based; conditions: Met 0.1-10 mM
# [2] = tested on: diabetic patients with chronic heart failure; type: in vivo, human; conditions: metformin 2 g/day for 3 months
# glucokinase [3] = target: T1, glucokinase (Homo sapiens, UniProt P35557); experiment: Simplici-T1 Phase 1b/2 trial; type: in vivo
# T1 sequence (P35557 1-465): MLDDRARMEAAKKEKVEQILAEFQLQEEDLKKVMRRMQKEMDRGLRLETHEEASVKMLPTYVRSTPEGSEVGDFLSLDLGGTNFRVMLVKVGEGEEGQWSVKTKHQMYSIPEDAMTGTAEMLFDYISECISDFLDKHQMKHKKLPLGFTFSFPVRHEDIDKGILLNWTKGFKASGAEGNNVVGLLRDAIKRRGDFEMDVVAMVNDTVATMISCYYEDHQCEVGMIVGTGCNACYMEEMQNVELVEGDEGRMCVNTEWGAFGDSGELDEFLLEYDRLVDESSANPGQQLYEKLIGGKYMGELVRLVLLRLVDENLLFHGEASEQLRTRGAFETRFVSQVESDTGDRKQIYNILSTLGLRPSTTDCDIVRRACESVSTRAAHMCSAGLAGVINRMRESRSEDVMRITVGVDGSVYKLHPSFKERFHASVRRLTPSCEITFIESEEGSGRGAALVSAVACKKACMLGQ
# glucokinase [4] = target: T1, glucokinase; conditions: type 2 diabetes (n=190); cited from earlier work
# [5] = Intrajejunal metformin with or without bile exclusion or TCA, T2DM; type: in vivo, human; conditions: 1 g intrajejunal; endogenous bile included
# [6] = Portal vein and arterialized lactate after oral metformin; type: in vivo, human; conditions: 90 minutes after 1000 mg oral
# [7] = tested on: human hepatocytes (HepG2); experiment: GDF15 and FGF21 expression in hepatocytes; type: cell-based; conditions: 2 mM, up to 24-h
# human heart = experiment: Metformin uptake in the human heart by PET scanning; type: in vivo
# [8] = metformin vs placebo crossover in DM and chronic heart failure; type: in vivo, human; conditions: 2 g/day, 3 months vs placebo
# [9] = tested on: patients with type 2 diabetes; experiment: Network meta-analysis of antidiabetic medications on blood pressure; design: species or system human; conditions: frequentist random-effects network meta-analysis, 192 studies
# [10] = Serum uteroglobin before and after metformin monotherapy; type: in vivo, human; conditions: after 12 months monotherapy; before 14.43±0.97; n=20
# [11] = 42-h fast crossover trial with or without metformin; type: in vivo, human; conditions: 1 g twice daily for a week
# DIO C57/B6 mice = experiment: gastric emptying and weight in DIO mice; type: in vivo, mouse; conditions: 14-day
# [12] = DIO mice under 50% dietary restriction, indirect calorimetry; type: in vivo, mouse
# [13] = Insulin icodec vs IGlar U100 26-week phase 2 trial; type: in vivo, human
# How it was run: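 Randomized, double-blind, double-dummy, treat-to-target phase 2 trial lasting 26 weeks. Participants were insulin-naïve adults with T2D and HbA1c 7.0-9.5% on metformin ± DPP4i, randomized 1:1 (n=247). Starting doses were 70 U once weekly or 10 U once daily, titrated weekly to a pre-breakfast SMBG target of 3.9-6.0 mmol/L. The primary endpoint was HbA1c change from baseline to week 26; FPG and mean weekly dose over the last two weeks were secondary.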
# [14] = stated as background; cited from earlier work
# [15] = tested on: individuals with type 2 diabetes; experiment: insulin icodec PK/PD trial; design: species or system human; conditions: in vivo
# HG-CD34+ stem cells = experiment: ROS production in CD34+ stem cells; type: cell-based, human; conditions: n=3
# individuals with obesity = type: in vivo, human
# [16] = tested on: human ventricular cardiac fibroblasts (HCF); experiment: Human ventricular cardiac fibroblasts, mRNA expression by RT-qPCR; type: cell-based; conditions: TGF-β treatment; p<0.01
molecule,measurement,setting,value
"CN(C)C(=N)N=C(N)N [MET, metformin]",levels of yes-associated protein 1 (YAP),[1],inhibited
same,cardiac functions as assessed by echocardiography and spiroergometry,[2],did not change
same,HbA1c,[2]; compared to placebo,reduced
CCCO[C@H]1CC[C@H](N(C(=O)Nc2ncc(SCC(=O)O)s2)C2CCCCC2)CC1 [TTP399],plasma β-hydroxybutyrate or urine ketones vs placebo,glucokinase [3]; 12 weeks,no significant or clinically relevant increases
same,severe hypoglycemia,glucokinase [3]; 12 weeks,No incidents
same,improvement of TIR 70-180 vs placebo,glucokinase [3]; Part 1 (n=19),12%
same,"A1C vs placebo, trial product estimand","glucokinase [3]; Part 2 (n=85), 12 weeks",-0.32% and -0.3%
same,improvement of (daytime) TIR,"glucokinase [3]; Part 2, ITT",8%
same,responders,"glucokinase [3]; Part 2, placebo 12%",42%
same,A1C vs placebo,glucokinase [4],−0.9%
CN(C)C(=N)N=C(N)N [metformin],plasma glucose iAUC 0-180 min,[5],516 ± 46 mmol·min/L
same,"increase of lactate concentration, arterialized blood",[6],2%
same,"increase of lactate concentration, portal vein",[6]; n=8 cirrhotic participants,23%
same,increase of FGF21 mRNA,[7],12 fold
same,increase of GDF15 mRNA,[7],4 fold
same,metformin uptake in healthy human hearts,human heart,no uptake
same,GLP-1 and peptide YY during meal test,[8],increased
same,"systolic blood pressure, mean difference compared to placebo",[9],-1.21 mmHg
same,serum uteroglobin,[10],16.47 ± 1.33 ng/mL
same,serum FGF21,[11]; without 146 ± 30,156 ± 29 ng/mL
same,serum GDF15,[11]; without 607 ± 89,1004 ± 61 ng/mL
CC[C@H](C)[C@H](NC(=O)[C@H](CC(C)C)NC(=O)[C@H](Cc1c[nH]c2ccccc12)NC(=O)[C@H](CCC(N)=O)NC(=O)[C@@H](NC(=O)[C@H](Cc1ccccc1)NC(=O)[C@H](C)NC(=O)[C@H](CCCCNC(=O)COCCOCCNC(=O)COCCOCCNC(=O)CC[C@H](NC(=O)CCCCCCCCCCCCCCCCCCC(=O)O)C(=O)O)NC(=O)[C@H](CCC(N)=O)NC(=O)[C@H](C)NC(=O)[C@@H](NC(=O)[C@H](CCCCN)NC(=O)[C@H](CC(=O)O)NC(=O)[C@H](CC(C)C)NC(=O)C(C)(C)NC(=O)[C@@H](NC(=O)[C@H](CO)NC(=O)[C@H](Cc1ccc(O)cc1)NC(=O)[C@H](CC(=O)O)NC(=O)[C@H](CO)NC(=O)[C@@H](NC(=O)[C@H](Cc1ccccc1)NC(=O)[C@@H](NC(=O)CNC(=O)[C@H](CCC(=O)O)NC(=O)C(C)(C)NC(=O)[C@@H](N)Cc1ccc(O)cc1)[C@@H](C)O)[C@@H](C)O)[C@@H](C)CC)[C@@H](C)CC)C(C)C)C(=O)N[C@@H](C)C(=O)NCC(=O)NCC(=O)N1CCC[C@H]1C(=O)N[C@@H](CO)C(=O)N[C@@H](CO)C(=O)NCC(=O)N[C@@H](C)C(=O)N1CCC[C@H]1C(=O)N1CCC[C@H]1C(=O)N1CCC[C@H]1C(=O)N[C@@H](CO)C(N)=O [tirzepatide],GE delay after chronic treatment,DIO C57/B6 mice,abolished after 14-day chronic treatment
same,weight loss during dietary restriction,"[12]; 3 nmol/kg QD, 14 days, vehicle 15.2±1.2, pair fed 17.0±0.7",22.4±1.3%
same,increase of fat utilization vs vehicle,[12]; during DR,more than 30%
same,energy expenditure during dietary restriction,"[12]; reduction, indirect calorimetry",maintained similar to levels prior to DR
Insulin icodec,estimated treatment ratio of weekly dose vs IGlar U100,"[13]; 95% CI 0.69, 0.94",0.81
same,estimated treatment difference HbA1c vs IGlar U100,"[13]; 95% CI -0.38, 0.02",-0.18%
same,estimated treatment difference FPG vs IGlar U100,"[13]; 95% CI -0.66, 0.23",-0.22 mmol/L
same,estimated mean HbA1c at week 26,"[13]; baseline 8.1 icodec, 8.0 IGlar U100",6.7%
same,estimated mean FPG at week 26,[13]; in vivo,6.84 mmol/L
same,"estimated mean weekly insulin dose, last two weeks",[13]; in vivo,229 U/week
same,level 2 and 3 hypoglycaemia,[13]; on-treatment period,53 events per 100 patient years of exposure
same,estimated mean change in HbA1c from baseline,[13]; week 26,-1.33 %-points
same,terminal half-life,[14],~ 196 hours
insulin icodec,geometric mean half-life (t½),[15],196 h
liraglutide,HG-induced production of ROS,HG-CD34+ stem cells,significant reduction
same,change in heart rate during the 1-year treatment phase,"individuals with obesity; liraglutide 3.0 mg/day, with or without exercise, PLA -0.7",3.7 min⁻¹
same,systolic and diastolic BP during the 1-year treatment phase,individuals with obesity; no group differences,decreased
transforming growth factor beta [TGF-β],TNC expression in HCF,[16],upregulated TNC expression
